Screens deposited in PubChem BioAssay by The Scripps Research Institute Molecular Screening Center.
Sampled rows, rich in hits. Any-hit rate of the full collection: about 1.4%.
GSTO1 inh – counter-screen for RBBP9 inhibitors: inhibitors of human GSTO1. P78417. recombinant GSTO1, activity-based probe fluorescence polarization. inhibition, % at 5.96 µM. 300,000 compounds, 1.1% hits;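 active = inhibition above the campaign mean inhibition plus 3 SD, cut at about 35% in these data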;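 note: 0% = GSTO1-1 with DMSO and 100% = wells lacking GSTO1-1 enzyme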
TDP2 inh – TDP2 (human) inhibition, absorbance primary screen; recombinant TDP2, T5PNP hydrolysis, p-nitrophenol absorbance 415 nm; 370,000 compounds, 0.34% hits; AID 720702; inhibition, % at 12.8 µM;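 active = inhibition above the mean of all tested compounds plus 3 SD, set per campaign, cut at about 25% in these data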;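 note: 0% = DMSO with enzyme and 100% = buffer with substrate but no TDP2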
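Assay system: Recombinant human TDP2 | Quantity: 120 nM TDP2 per well | Incubation: 2 h at 37 °C | Signal: Epi absorbance | Evaluation: Percent inhibition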
Fh CTSL1 inh – blocks F. hepatica cathepsin L1 in PFM18AAP counter-screen; 300,000 compounds, 0.49% hits; AID 1906; inhibition, % at 5.96 µM; recombinant F. hepatica cathepsin L1, Z-Leu-Arg-MCA fluorescence;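 active = inhibition above the mean of all tested compounds plus 3 SD, set per screening campaign, cut at about 17% in these data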;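 note: 0% = plate median of test compound wells and 100% = 1 µM Z-Phe-Ala-diazomethylketone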
PAD4 FP inh – inhibitors of human PAD4; inhibition, % at 6.36 µM; Q9UM07; 330,000 compounds, 0.41% hits; AID 485272; recombinant PAD4, RCA probe fluorescence polarization;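 active = percent inhibition above a cutoff equal to the mean of all tested compounds plus 3 SD, cut at about 15% in these data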;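 note: 0% = PAD4 with RCA probe and DMSO and 100% = probe without PAD4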
Target sequence (Q9UM07 whole entry, looked up): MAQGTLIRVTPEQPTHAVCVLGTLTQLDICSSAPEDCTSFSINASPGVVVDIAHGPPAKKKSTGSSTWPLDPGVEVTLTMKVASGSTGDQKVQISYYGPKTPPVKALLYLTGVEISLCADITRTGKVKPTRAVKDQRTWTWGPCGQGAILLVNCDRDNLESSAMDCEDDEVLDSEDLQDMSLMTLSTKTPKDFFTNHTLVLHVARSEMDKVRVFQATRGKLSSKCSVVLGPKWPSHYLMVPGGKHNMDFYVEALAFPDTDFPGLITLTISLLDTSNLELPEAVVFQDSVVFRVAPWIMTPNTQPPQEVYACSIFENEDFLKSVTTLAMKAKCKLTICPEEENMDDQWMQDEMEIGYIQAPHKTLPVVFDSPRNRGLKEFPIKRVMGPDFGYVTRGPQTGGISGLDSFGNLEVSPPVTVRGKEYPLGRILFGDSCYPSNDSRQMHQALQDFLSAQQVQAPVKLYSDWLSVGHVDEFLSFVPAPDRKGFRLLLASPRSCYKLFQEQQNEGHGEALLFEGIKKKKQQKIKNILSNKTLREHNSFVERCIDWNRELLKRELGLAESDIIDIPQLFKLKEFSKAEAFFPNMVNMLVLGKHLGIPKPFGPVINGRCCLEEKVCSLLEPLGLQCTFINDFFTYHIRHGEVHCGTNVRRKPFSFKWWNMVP
GSTO1 confirm – GSTO1 (human) inhibition, confirmation. shares compounds with GSTO1 inh. inhibition, % at 5.96 µM. 2,400 compounds, 54% hits. recombinant GSTO1, probe fluorescence polarization;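 active = inhibition above the primary screen's cutoff, its mean inhibition plus 3 SD, cut at about 35% in these data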;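 note: loss of polarization as inhibitors block binding of rhodamine sulfonate ester activity probe; 0% = GSTO1 with DMSO and 100% = wells lacking GSTO1 enzyme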
GSTO1 recomb ABPP – GSTO1 (human) inhibition by gel ABPP. shares compounds with GSTO1 inh. AID 463110. recombinant GSTO1, gel ABPP SE-Rh probe fluorescence. 130 compounds, 30% hits. inhibition, % at 1 µM;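 active = inhibition of the enzyme GSTO1 above about 75%, limit read from the data; inactive = inhibition below that limit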
An asterisk follows results filed as active; . = no result given.

SMILES	GSTO1 inh	TDP2 inh	Fh CTSL1 inh	PAD4 FP inh	GSTO1 confirm	others
O=S1(=O)c2ccc(N3CC[C@@H](O)C3)cc2O[C@H]2CCN1C2	.	-2	.	.	.
CC(C)(C)NC(=O)C(c1ccc(C#N)cc1)n1c(=O)c(-c2ccco2)nc2ccccc21 (stereo unspecified)	.	4	.	.	.
C=CCN1C=C2C(=O)C(C)(OC(=O)C3CCCC3)C(=O)C=C2C=C1c1ccsc1 (stereo unspecified)	41*	-4	5	-2	5
C=C(C)c1cccc(C(C)(C)NC(=O)Nc2ncccn2)c1	39*	-31	5	-2	21
C=CCNC(=O)CN(C(=O)c1csc2ccc(Cl)cc12)c1cccc(Br)c1	.	4	.	.	.
CCCCc1c(-c2ccccc2OC)ncn1Cc1cc(F)cc(F)c1	.	7	.	.	.
COC(=O)c1sc2nc(-c3ccco3)ccc2c1N	48*	3	9	9	16
COCCCNC(=O)C(Cc1ccccc1)NS(=O)(=O)c1ccc2c(c1)c(=O)n(C)c(=O)n2C (stereo unspecified)	5	4	-1	4	.
COc1ccc(C(=O)Nc2ccc(O)c3ccccc23)cc1	49*	12	0	-8	6
Cn1cccc1C(=O)N1CCN(S(=O)(=O)c2ccc(F)cc2)CC1	.	3	.	.	.
O=C1NC(c2ccccc2Cl)Nc2ccccc21 (stereo unspecified)	4	4	1	3	.
CCOC(=O)c1cc(C)sc1NC(=O)CSc1nnnn1C	1	-18	0	2	.
COCc1nc2ccccc2n1CCc1ccccc1	40*	-4	0	-3	5
CCn1c(-c2ccccc2Cl)nn(CC(=O)Nc2cc(Cl)ccc2Cl)c1=S	38*	2	2	1	21
C#CCN(Cc1ccco1)C(=O)c1nnc2c3ccccc3n(S(=O)(=O)c3ccc(C)cc3)c2n1	.	-8	.	.	.
CCOC(=O)C1C2C=CC3(CN(c4ccccc4CC)C(=O)C13)O2 (stereo unspecified)	4	-8	0	-3	.
O=C1C=C(O)c2c(O)cccc2C1=O	38*	.	1	2	32
Clc1ccccc1C1Nc2cccc3cccc(c23)N1	43*	11	-4	-2	8
CSCCC(NC(=O)c1ccco1)C(=O)NCC(c1ccco1)N1CCCCC1 (stereo unspecified)	.	0	.	-1	.
COC(=O)C1CN(Cc2cn(Cc3ccc(F)cc3)nn2)CCS(=O)(=O)N1Cc1ccc(C)cc1 (stereo unspecified)	.	-4	.	.	.
CCOc1ccccc1OCCCC(=O)N1CCN(S(=O)(=O)c2cccc(F)c2)CC1	3	-4	1	-1	.
COc1ccc(S(=O)(=O)n2oc(=O)cc2-c2ccccc2)cc1OC	40*	11	2	3	-1
CC/C(=N/Nc1ccccc1C)c1cnnc(SC)n1	44*	-3	1	-4	2
CCOc1ccc(CN(C)C(=O)CCl)cc1	81*	20	14	-5	98*	GSTO1 recomb ABPP=71
CCOc1ccccc1N1CCN(C2=C(NS(=O)(=O)c3cccs3)C(=O)c3ccccc3C2=O)CC1	63*	5	-3	-3	13
SMILES	GSTO1 inh	TDP2 inh	Fh CTSL1 inh	PAD4 FP inh	GSTO1 confirm	others
CC(NC(=O)COC(=O)c1cc(NS(=O)(=O)c2ccc(Cl)c([N+](=O)[O-])c2)ccc1O)C1CC2CCC1C2 (stereo unspecified)	46*	11	2	1	40*
CC1=C(C)/C(=N\OS(=O)(=O)c2ccc(C)cc2)C=CC1=O	44*	-4	4	-1	7
CC(=O)C(=Nc1ccccc1Cl)NNc1ccc(Cl)cc1	40*	-3	0	-2	10
Oc1ccc(NCc2cccc(OCc3ccccc3)c2)cc1	82*	8	-5	6	6
COC(=O)CCC(=O)OC1(C)C(=O)C2=CN(CCCOC(C)C)C(c3ccc(OC)cc3)=CC2=C(Br)C1=O (stereo unspecified)	52*	.	11	9	65*
N#Cc1c(SCC(=O)Nc2nncs2)sc2c(O)cc(=O)[nH]c12	51*	21	3	-14	63*
O=c1c2ccccc2nc(COc2ccccc2)n1/N=C/c1ccc(O)c(O)c1	53*	-4	7	3	8
CSc1nncc(/C(C)=N\Nc2ccccc2)n1	38*	-8	3	-7	6
Cc1ccc(NC(=O)Cc2nc(CCl)cs2)cc1	58*	-6	-1	-3	95*	GSTO1 recomb ABPP=87*
COc1cccc(-c2cnc3c(NC=O)cc(-c4ccccc4Oc4ccccc4)cn23)c1	.	-3	.	.	.
CN(C)CCCNC(=O)/C(=C/c1ccc(-c2ccc([N+](=O)[O-])cc2)o1)NC(=O)c1ccccc1	8	-6	2	-6	.
Cc1nc2sc(C(=O)NC3CC3)c(N)c2c(C)c1Cl	.	-1	.	.	.
CCNc1ccc(Br)cc(C(=O)/C=C/c2ccc(Cl)cc2Cl)c1=O	43*	-1	4	-3	7
O=C(c1ccccc1)c1coc2c1C(=O)c1ccccc1C2=O	60*	4	20*	-10	39*
C=CCN1[C@H](CO)[C@H](c2ccccc2)[C@@H]1C#N	.	2	.	.	.
CC(=O)c1cccc(Oc2cc(NN3CCCCC3)c([N+](=O)[O-])cc2[N+](=O)[O-])c1	44*	9	4	6	29
COc1ccc([C@H]2OC(=O)C[C@H]2C(=O)N2CCN(C(=O)C3CCCO3)CC2)cc1OC (stereo partly specified)	.	2	.	.	.
Fc1ccc(-c2n[nH]c(=S)n2N=Cc2ccc(-c3ccccc3)cc2)cc1	.	10	.	.	.
NS(=O)(=O)c1ccc2c(c1)C(=NO)c1cc(S(N)(=O)=O)ccc1-2	4	9	-3	0	.
Cc1ccc(-c2noc(CSc3nnnn3C3CCCCC3)n2)cc1	40*	5	4	-1	33
O=C(OCC(=O)N1CCN(c2ccccc2)CC1)C1=COCCO1	67*	8	-4	4	34
O=C1CC(c2nc3ccccc3[nH]2)CN1c1ccccc1 (stereo unspecified)	-4	5	-3	-4	.
Cc1cc(C)cc(C(=O)OCCN(C)C2CN(Cc3cn(Cc4ccccc4C(F)(F)F)nn3)S(=O)(=O)C2)c1 (stereo unspecified)	.	4	.	.	.
Cc1cc(N=Cc2c(O)ccc3cc(Br)ccc23)no1	46*	4	-2	-5	23
CC(NC(=O)C(=O)N1CCOCC1)C(c1cccs1)N1CCN(c2ccccc2F)CC1 (stereo unspecified)	5	-11	1	-2	.
SMILES	GSTO1 inh	TDP2 inh	Fh CTSL1 inh	PAD4 FP inh	GSTO1 confirm	others
C[C@@H]1COc2cc(Br)ccc2S(=O)(=O)N1Cc1cn(CC2CCCCC2)nn1	.	12	.	.	.
CC(C)C(=O)Nc1ccc(C(=O)NNC(=S)NC(=O)c2ccco2)cc1	45*	-17	4	2	8
Cc1ccc(S(=O)(=O)/N=C2\C(=O)c3ccccc3C([O-])=C2n2cc[n+](CCC(C)C)c2)cc1	76*	.	7	-6	71*
O=C(Nc1ccc(Nc2ccccc2)cc1)c1ccc(Br)cc1	16	1	-1	-3	.
COC(=O)[C@]12C[C@H](CC(=O)N3CCCC3)C(=O)N(Cc3ccc(Cl)cc3Cl)C1=C[C@H](C(C)C)O[C@@H]2C1CC1	.	-6	.	.	.
C=CCN1C(c2cccc(C(F)(F)F)c2)=CS/C1=C(\C#N)c1nnc(N2CCOCC2)n1-c1ccccc1	.	3	.	.	.
